For experiment [1], the system named is MDA-MB-231. In words: Induction of cell cycle arrest in human MDA-MB-231 cells assessed as < G1 DNA content at 8 uM after 48 hrs by propidium iodide staining based flow cytometry. It is filed as functional. The gist of the method: (§1)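 After 48 h of compound exposure, MDA-MB-231 cells were fixed, stained with propidium iodide and analysed by flow cytometry, with at least 3000 cells per population. Phase fractions (<G1, G1, S, G2/M, >G2) were compared with DMSO vehicle controls. Values are mean ± SD of 4 independent cell samples.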
Background: In flow cytometry, cells or beads pass a laser one at a time.

For experiment [2], the system named is MDA-MB-231. The experiment in a line: Induction of cell cycle arrest in human MDA-MB-231 cells assessed as >G2 DNA content at 8 uM after 48 hrs by propidium iodide staining based flow cytometry. The experiment is classed as functional. The method, boiled down:
as §1

Experiment [3] relates to MDA-MB-231. The experiment in a line: Induction of cell cycle arrest in human MDA-MB-231 cells assessed as accumulation at G2/M phase at 8 uM after 48 hrs by propidium iodide staining based flow cytometry. It is filed as functional. The gist of the method:
as §1

Experiment [4] deals with MDA-MB-231. The experiment in a line: Cytotoxicity against human MDA-MB-231 cells after 48 hrs by MTT assay. The conditions noted are these: MDA-MB-231, 48 h. It is filed as functional, cell-based. The method, boiled down: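 MDA-MB-231 cells exposed to a range of compound concentrations for 48 h, then viability read by MTT. IC50 (50% cell death) obtained by non-linear regression to a sigmoidal dose-response function; mean ± SD of three independent experiments.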
(In general: Tetrazolium assays rely on reduction of a dye to a coloured formazan, in cell work by metabolically active cells.)

Experiment [5] concerns MDA-MB-231. The experiment in a line: Induction of cell cycle arrest in human MDA-MB-231 cells assessed as accumulation at G1 phase at 8 uM after 48 hrs by propidium iodide staining based flow cytometry. It is filed as functional. The gist of the method:
as §1

For experiment [6], the system named is MDA-MB-231. In words: Induction of cell cycle arrest in human MDA-MB-231 cells assessed as accumulation at S phase at 8 uM after 48 hrs by propidium iodide staining based flow cytometry. The experiment is classed as functional. The gist of the method: as §1
The test system of experiment [7] is MDA-MB-231. The experiment in a line: Induction of cell cycle arrest in human MDA-MB-231 cells assessed as reduction in accumulation at G1 phase at 15 uM after 48 hrs by propidium iodide staining based flow cytometry. It is filed as functional. The method, boiled down: as §1
The test system of experiment [8] is MDA-MB-231. In words: Induction of cell cycle arrest in human MDA-MB-231 cells assessed as reduction in accumulation at S phase at 15 uM after 48 hrs by propidium iodide staining based flow cytometry. It is filed as functional. The method, boiled down: as §1
Experiment [9] relates to MDA-MB-231. The experiment in a line: Induction of cell cycle arrest in human MDA-MB-231 cells assessed as < G1 DNA content at 15 uM after 48 hrs by propidium iodide staining based flow cytometry. It is filed as functional. The gist of the method:
as §1

The subject of experiment [10] is MDA-MB-231. In words: Induction of cell cycle arrest in human MDA-MB-231 cells assessed as accumulation at G2/M phase at 15 uM after 48 hrs by propidium iodide staining based flow cytometry. It is filed as functional. The method, boiled down: as §1
For experiment [11], the system named is MDA-MB-231. In words: Induction of cell cycle arrest in human MDA-MB-231 cells assessed as >G2 DNA content at 15 uM after 48 hrs by propidium iodide staining based flow cytometry. The experiment is classed as functional. The gist of the method: as §1

Structures are written as SMILES. The source made the active and inactive calls. No cut-off for these calls is given here. Bounds are passed on as bounds.

As for `Clc1nc(Cl)c2scc(Br)c2n1`, the outcome in [1], in experiment [2], in [3], in experiment [5] and in experiment [6] was inactive. In experiment [4], the midpoint of inhibition, the IC50, lay at 5.9 µM.
Take `Clc1nc(Cl)c2sccc2n1`: the result in experiment [7] and in experiment [8] was Active. Further, the result in experiment [9] and in experiment [11] was inactive. For the same molecule, the concentration for half-maximal inhibition (IC50) in experiment [4] was 9 µM. Moreover, the Activity in experiment [10] is given as more than 70%.

One may read the IC50 as the concentration that gives 50% inhibition. Read a low IC50 as greater potency in that assay.

(Values after ChEMBL document CHEMBL3400042, “Mitotic arrest of breast cancer MDA-MB-231 cells by a halogenated thieno[3,2-d]pyrimidine” (Bioorg Med Chem Lett, 2015).)
